Converted amounts (≈) assume the structure as drawn.
Columns and labels:
Candida albicans [1] = assay: Antifungal activity against 10^5 CFU/mL Candida albicans MTCC 183 after 48 hrs by agar streak dilution method; format: functional; conditions: MTCC 183, 48 h
Method in brief: (§1)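 Agar streak dilution for fungi. Stock 100 µg/mL in DMSO; graded amounts were mixed into molten Sabouraud dextrose agar and poured at 4–5 mm depth. Serial dilutions ran over […]. About 10⁵ CFU/mL inoculum was applied, with incubation at 37 ± 1 °C for 48 h. MIC was read from the dilution series.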

Proteus vulgaris [2] = assay: Antibacterial activity against 10^5 CFU/mL Proteus vulgaris MTCC 1771 after 24 hrs by disc diffusion technique; format: functional
Method in brief: (§2)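 Disc diffusion on Mueller–Hinton agar poured 5 mm deep. The surface was swabbed with a 10⁵ CFU/mL […] suspension. Filter-paper discs 6.25 mm in diameter were soaked in compound in DMSO and placed on the agar. Plates were incubated 24 h at 37 ± 1 °C, and the inhibition zone was measured in mm. A DMSO disc served as blank.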

Bacillus cereus [3] = assay: Antibacterial activity against 10^5 CFU/mL Bacillus cereus MTCC 619 after 24 hrs by agar streak dilution method; format: functional; conditions: MTCC 619, 24 h
Method in brief: (§3)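 Agar streak dilution. Stock 100 µg/mL in DMSO; graded amounts were mixed into molten nutrient agar and poured at 4–5 mm depth. Plates carried serial dilutions over […]. About 10⁵ CFU/mL of each bacterium was applied, and plates were incubated at 37 ± 1 °C for 24 h. MIC was read from the dilution series.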

Bacillus cereus [4] = assay: Antibacterial activity against 10^5 CFU/mL Bacillus cereus MTCC 619 after 24 hrs by disc diffusion technique; format: functional; method in brief: as §2
Pseudomonas aeruginosa [5] = assay: Antibacterial activity against 10^5 CFU/mL Pseudomonas aeruginosa MTCC 741 after 24 hrs by disc diffusion technique; format: functional; method in brief: as §2
Pseudomonas aeruginosa [6] = assay: Antibacterial activity against 10^5 CFU/mL Pseudomonas aeruginosa MTCC 741 after 24 hrs by agar streak dilution method; format: functional; conditions: MTCC 741, 24 h; method in brief: as §3
Escherichia coli [7] = assay: Antibacterial activity against 10^5 CFU/mL Escherichia coli MTCC 739 after 24 hrs by disc diffusion technique; format: functional; method in brief: as §2
Aspergillus niger [8] = assay: Antifungal activity against 10^5 CFU/mL Aspergillus niger MTCC 282 after 48 hrs by disc diffusion technique; format: functional
Aspergillus clavatus [9] = assay: Antifungal activity against 10^5 CFU/mL Aspergillus clavatus MTCC 1323 after 48 hrs by agar streak dilution method; format: functional; conditions: MTCC 1323, 48 h; method in brief: as §1
Proteus vulgaris [10] = assay: Antibacterial activity against 10^5 CFU/mL Proteus vulgaris MTCC 1771 after 24 hrs by agar streak dilution method; format: functional; conditions: MTCC 1771, 24 h; method in brief: as §3
Aspergillus fumigatus [11] = assay: Antifungal activity against 10^5 CFU/mL Aspergillus fumigatus MTCC 343 after 48 hrs by disc diffusion technique; format: functional
Klebsiella pneumoniae [12] = assay: Antibacterial activity against 10^5 CFU/mL Klebsiella pneumoniae MTCC 109 after 24 hrs by agar streak dilution method; format: functional; conditions: MTCC 109, 24 h; method in brief: as §3
Aspergillus niger [13] = assay: Antifungal activity against 10^5 CFU/mL Aspergillus niger MTCC 282 after 48 hrs by agar streak dilution method; format: functional; conditions: MTCC 282, 48 h; method in brief: as §1
Staphylococcus aureus [14] = assay: Antibacterial activity against 10^5 CFU/mL Staphylococcus aureus MTCC 96 after 24 hrs by agar streak dilution method; format: functional; conditions: MTCC 96, 24 h; method in brief: as §3
Aspergillus clavatus [15] = assay: Antifungal activity against 10^5 CFU/mL Aspergillus clavatus MTCC 1323 after 48 hrs by disc diffusion technique; format: functional
Candida albicans [16] = assay: Antifungal activity against 10^5 CFU/mL Candida albicans MTCC 183 after 48 hrs by disc diffusion technique; format: functional
Shigella flexneri [17] = assay: Antibacterial activity against 10^5 CFU/mL Shigella flexneri MTCC 1457 after 24 hrs by disc diffusion technique; format: functional; method in brief: as §2
Klebsiella pneumoniae [18] = assay: Antibacterial activity against 10^5 CFU/mL Klebsiella pneumoniae MTCC 109 after 24 hrs by disc diffusion technique; format: functional; method in brief: as §2
Aspergillus fumigatus [19] = assay: Antifungal activity against 10^5 CFU/mL Aspergillus fumigatus MTCC 343 after 48 hrs by agar streak dilution method; format: functional; conditions: MTCC 343, 48 h; method in brief: as §1
Salmonella typhi [20] = assay: Antibacterial activity against 10^5 CFU/mL Salmonella typhi MTCC 733 after 24 hrs by disc diffusion technique; format: functional, Salmonella enterica subsp. enterica serovar Typhi
Method in brief: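 Disc diffusion. Mueller-Hinton agar autoclaved 120 °C 30 min, poured 5 mm deep. Surface swabbed with 10⁵ CFU/mL suspension […]. 6.25 mm filter-paper discs soaked in compound in DMSO; DMSO-only disc as blank. Incubated 37 ± 1 °C, 24 h for bacteria or 48 h for fungi. Ciprofloxacin and ketoconazole discs as reference drugs. Inhibition zone measured in mm.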

Salmonella typhi [21] = assay: Antibacterial activity against 10^5 CFU/mL Salmonella typhi MTCC 733 after 24 hrs by agar streak dilution method; format: functional, Salmonella enterica subsp. enterica serovar Typhi; conditions: Salmonella enterica, MTCC 733, 24 h
Shigella flexneri [22] = assay: Antibacterial activity against 10^5 CFU/mL Shigella flexneri MTCC 1457 after 24 hrs by agar streak dilution method; format: functional; conditions: MTCC 1457, 24 h; method in brief: as §3
DU-145 = assay: Cytotoxicity against […] human DU145 cells after 48 hrs by SRB assay; format: functional; conditions: DU-145, 48 h
Method in brief: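 SRB assay in DU-145 cells grown in RPMI 1640 with 10% FBS and 2 mM L-glutamine. Cells were plated and held 24 h before addition of four 10-fold concentrations. After 48 h, cells were TCA-fixed, stained with 0.4% SRB and read at 540 nm. GI50, TGI and LC50 were derived against time-zero and control wells; each value is the mean of three experiments.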

Staphylococcus aureus [23] = assay: Antibacterial activity against 10^5 CFU/mL Staphylococcus aureus MTCC 96 after 24 hrs by disc diffusion technique; format: functional; method in brief: as §2
Escherichia coli [24] = assay: Antibacterial activity against 10^5 CFU/mL Escherichia coli MTCC 739 after 24 hrs by agar streak dilution method; format: functional; conditions: MTCC 739, 24 h; method in brief: as §3

Row | Structure (SMILES) | MIC (Candida albicans [1]) | inhibition zone (IZ) (Proteus vulgaris [2]) | MIC (Bacillus cereus [3]) | inhibition zone (IZ) (Bacillus cereus [4]) | inhibition zone (IZ) (Pseudomonas aeruginosa [5]) | MIC (Pseudomonas aeruginosa [6]) | inhibition zone (IZ) (Escherichia coli [7]) | inhibition zone (IZ) (Aspergillus niger [8]) | MIC (Aspergillus clavatus [9]) | MIC (Proteus vulgaris [10]) | inhibition zone (IZ) (Aspergillus fumigatus [11]) | MIC (Klebsiella pneumoniae [12]) | MIC (Aspergillus niger [13]) | MIC (Staphylococcus aureus [14]) | inhibition zone (IZ) (Aspergillus clavatus [15]) | inhibition zone (IZ) (Candida albicans [16]) | inhibition zone (IZ) (Shigella flexneri [17]) | inhibition zone (IZ) (Klebsiella pneumoniae [18]) | MIC (Aspergillus fumigatus [19]) | inhibition zone (IZ) (Salmonella typhi [20]) | further results
1 | N#Cc1ccc(Nc2nc(Oc3ccnc4ccccc34)nc(N3CCOCC3)n2)cc1C(F)(F)F | 100 µg/mL (≈ 203 µM) | 16 mm | 100 µg/mL (≈ 203 µM) | <10 mm | <10 mm | 100 µg/mL (≈ 203 µM) | <10 mm | 13 mm | 100 µg/mL (≈ 203 µM) | 100 µg/mL (≈ 203 µM) | <10 mm | 100 µg/mL (≈ 203 µM) | 100 µg/mL (≈ 203 µM) | 100 µg/mL (≈ 203 µM) | 13 mm | 13 mm | <10 mm | 14 mm | 100 µg/mL (≈ 203 µM) | 13 mm | MIC (Salmonella typhi [21]): 100 µg/mL (≈ 203 µM); MIC (Shigella flexneri [22]): 100 µg/mL (≈ 203 µM); GI50 (DU-145): 68.3 µM; LC50 (concentration giving 50% net cell kill relative to time zero) (DU-145): > 100 µM; TGI (DU-145): > 100 µM; inhibition zone (IZ) (Staphylococcus aureus [23]): 14 mm; MIC (Escherichia coli [24]): 100 µg/mL (≈ 203 µM)
2 | N#Cc1ccc(Nc2nc(Oc3ccnc4ccccc34)nc(N3CCN(c4ccccc4)CC3)n2)cc1C(F)(F)F | 100 µg/mL (≈ 176 µM) | 14 mm | 100 µg/mL (≈ 176 µM) | <10 mm | <10 mm | 100 µg/mL (≈ 176 µM) | <10 mm | <10 mm | 100 µg/mL (≈ 176 µM) | 100 µg/mL (≈ 176 µM) | <10 mm | 100 µg/mL (≈ 176 µM) | 100 µg/mL (≈ 176 µM) | 100 µg/mL (≈ 176 µM) | <10 mm | <10 mm | <10 mm | <10 mm | 100 µg/mL (≈ 176 µM) | 13 mm | MIC (Salmonella typhi [21]): 100 µg/mL (≈ 176 µM); MIC (Shigella flexneri [22]): 100 µg/mL (≈ 176 µM); GI50 (DU-145): > 100 µM; LC50 (concentration giving 50% net cell kill relative to time zero) (DU-145): > 100 µM; TGI (DU-145): > 100 µM; inhibition zone (IZ) (Staphylococcus aureus [23]): 14 mm; MIC (Escherichia coli [24]): 100 µg/mL (≈ 176 µM)
3 | CC(=O)N1CCN(c2nc(Nc3ccc(C#N)c(C(F)(F)F)c3)nc(Oc3ccnc4ccccc34)n2)CC1 | 100 µg/mL (≈ 187 µM) | 27 mm | 12.5 µg/mL (≈ 23.4 µM) | 24 mm | 24 mm | 12.5 µg/mL (≈ 23.4 µM) | 24 mm | 21 mm | 12.5 µg/mL (≈ 23.4 µM) | 6.25 µg/mL (≈ 11.7 µM) | 21 mm | 50 µg/mL (≈ 93.5 µM) | 100 µg/mL (≈ 187 µM) | 12.5 µg/mL (≈ 23.4 µM) | 27 mm | 17 mm | 23 mm | 23 mm | 100 µg/mL (≈ 187 µM) | 23 mm | MIC (Salmonella typhi [21]): 100 µg/mL (≈ 187 µM); MIC (Shigella flexneri [22]): 25 µg/mL (≈ 46.8 µM); GI50 (DU-145): 75.1 µM; LC50 (concentration giving 50% net cell kill relative to time zero) (DU-145): > 100 µM; TGI (DU-145): > 100 µM; inhibition zone (IZ) (Staphylococcus aureus [23]): 26 mm; MIC (Escherichia coli [24]): 12.5 µg/mL (≈ 23.4 µM)
